The values that follow come from ChEMBL document CHEMBL1157615, “N-methyl phenylalanine-rich peptides as highly versatile blood-brain barrier shuttles” (J Med Chem, 2010).

The nature of data set [1]: Apparent permeability in BBMEC assessed as membrane retention. The class given is ADME, cell membranes, Bos taurus. The following applies: cattle.
A short description of data set [2]: Apparent permeability in BBMEC assessed as compound transport after 2 hrs. The class given is ADME, Bos taurus. The following applies: cattle.
The nature of data set [3]: Apparent permeability in BBMEC. Format: ADME, Bos taurus. As to conditions: cattle.
The nature of data set [4]: Permeability across artificial membrane assessed as compound transport at 200 uM after 4 hrs by PAMPA using HPLC/MS method. The class given is ADME. The procedure, abridged: (§1)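 PAMPA with porcine polar brain lipid extract (20 mg/mL in dodecane) on the filter; 200 μM compound in water with 20% 1-propanol cosolvent in donor, water in acceptor; 4 h at room temperature, saturated humidity, orbital shaking 100 rpm. Donor and acceptor quantified by HPLC-MS against external calibration curves. Pe and % transport from acceptor versus initial donor concentration; retention from mass balance.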
On the technique in general: In PAMPA a lipid-coated filter parts donor from acceptor wells.

Data set [5] is described as follows: Permeability across artificial membrane assessed as membrane retention at 200 uM by PAMPA using HPLC/MS method. Format: ADME. The essentials:
as §1

Data set [6] in a line: Effective permeability across artificial membrane at 200 uM by PAMPA using HPLC/MS method. Format: ADME. As to conditions: read-out: permeability. The essentials: as §1

Each structure is given as a SMILES string. Numbered stars: 1 amine (or outer) side, 2 acyl side, 3 side chain; on linkers, the order of the positions; unused ones are H or OH. Square brackets hold non-standard residues; d marks the D form. Peptide text beside a SMILES is read from it. * marks the point of attachment. ξ: configuration not given here. 2Nal = N[C@@H](Cc1ccc2ccccc2c1)C(=O)O; NMeF = CN[C@@H](Cc1ccccc1)C(=O)O; ξNip = O=C(C1CCCN([*:1])C1)[*:2]; X1 = NCC(=O)CCC(=O)*; GABA = NCCCC(=O)O Where only a bound is given, the exact number is not on record here.

Turning to `Cn1c(=O)c2c(ncn2C)n(C)c1=O` [CAFFEINE], the values for the Activity in data set [1] and in data set [2] were 67.4% and 20.6%, respectively. The Papp in data set [3] was found to be 161 nm/s.
On to `CC(=O)N1CCC[C@H]1C(=O)N1CCC[C@H]1C(N)=O` (Ac-Pro-Pro-NH2), for which the Activity in data set [4] and in data set [5] was 0% in each case.
In the case of `NC(=O)N1c2ccccc2C=Cc2ccccc21` [CARBAMAZEPINE], the Activity in data set [1] is 67.5%; in data set [4], 19.3%; in data set [2], 20%; in data set [5], less than 1%. The Papp at 200 µM in data set [6] was 115 nm/s. Also, in data set [3], the Papp is 165 nm/s.
As to `CN(C(=O)CCCN)[C@@H](Cc1ccccc1)C(=O)N(C)[C@@H](Cc1ccccc1)C(=O)N(C)[C@@H](Cc1ccccc1)C(=O)N(C)[C@@H](Cc1ccccc1)C(N)=O` (H-[GABA][NMeF][NMeF][NMeF][NMeF]-NH2), the Activity in data set [4] was 0.8%; in data set [5], less than 1%. Further, the Papp at 200 µM in data set [6] came to 4 nm/s.
`O=C(O)C1CCCNC1` (centres undefined) [NIPECOTIC ACID]: the results for the Activity in data set [4] and in data set [5] were 0% and 52.6%, respectively.
For `CN(C(=O)[C@H](Cc1ccc2ccccc2c1)NC(=O)CCCN)[C@@H](Cc1ccccc1)C(=O)N(C)[C@@H](Cc1ccccc1)C(=O)N(C)[C@@H](Cc1ccccc1)C(N)=O` (H-[GABA][2Nal][NMeF][NMeF][NMeF]-NH2), the Activity stood at 0.4% in data set [4] and 18.4% in data set [5]. Also, in data set [6], the Papp at 200 µM is 2 nm/s.
Take `NCC(=O)CCC(=O)O` [AMINOLEVULINIC ACID]: the Activity is recorded as 0% in data set [4] and 23% in data set [5].
Consider `CC(C)NCC(O)COc1cccc2ccccc12` (centres undefined) [PROPRANOLOL], for which the Activity in data set [1] stood at 63%; in data set [4] it was 13.9%; in data set [2] it was 21.2%; in data set [5] it was 17.2%. Besides, the Papp in data set [3] is 169 nm/s.
With `CN(C(=O)C1CCCNC1)[C@@H](Cc1ccccc1)C(=O)N(C)[C@@H](Cc1ccccc1)C(=O)N(C)[C@@H](Cc1ccccc1)C(=O)N(C)[C@@H](Cc1ccccc1)C(N)=O` (some centres undefined) (ξNip-[NMeF][NMeF][NMeF][NMeF]-NH2), the Activity in data set [1] worked out at 74%; in data set [4], 2.8%; in data set [2], 7.9%; in data set [5] it was 4.6%. The Papp at 200 µM in data set [6] amounted to 14 nm/s. In addition, in data set [3], the Papp came out at 66 nm/s.
As for `CN(C(=O)[C@H](Cc1ccc2ccccc2c1)NC(=O)C1CCCNC1)[C@@H](Cc1ccccc1)C(=O)N(C)[C@@H](Cc1ccccc1)C(=O)N(C)[C@@H](Cc1ccccc1)C(N)=O` (some centres undefined) (ξNip-[2Nal][NMeF][NMeF][NMeF]-NH2), the Activity is 83.8% in data set [1], 2.4% in data set [4], 4.1% in data set [2] and 23.6% in data set [5]. The Papp at 200 µM in data set [6] worked out at 11 nm/s. Also, the Papp in data set [3] was 35 nm/s.
Consider `CN(C(=O)CCC(=O)CN)[C@@H](Cc1ccccc1)C(=O)N(C)[C@@H](Cc1ccccc1)C(=O)N(C)[C@@H](Cc1ccccc1)C(=O)N(C)[C@@H](Cc1ccccc1)C(N)=O` (X1-[NMeF][NMeF][NMeF][NMeF]-NH2), for which the Activity is 50.7% in data set [1], 2.1% in data set [4], 17.8% in data set [2] and 14.5% in data set [5]. Besides, in data set [6], the Papp at 200 µM came out at 10 nm/s. For the same compound, in data set [3], the Papp amounted to 150 nm/s.
With `NCCCC(=O)O` [GAMMA-AMINOBUTYRIC ACID], the Activity in data set [4] is recorded as 0%; in data set [5], 5.4%.
For the compound `CC(=O)N1CCC[C@H]1C(=O)N1CCC[C@H]1C(=O)N1CCC[C@H]1C(=O)N1CCC[C@H]1C(=O)N1CCC[C@H]1C(=O)N1CCC[C@H]1C(=O)N1CCC[C@H]1C(=O)N1CCC[C@H]1C(=O)N1CCC[C@H]1C(=O)N1CCC[C@H]1C(N)=O` (Ac-PPPPPPPPPP-NH2), the Activity in data set [4] and in data set [5] was 0% each time.
For `CC(=O)N1CCC[C@H]1C(=O)N1CCC[C@H]1C(=O)N1CCC[C@H]1C(=O)N1CCC[C@H]1C(N)=O` (Ac-PPPP-NH2), the Activity in data set [4] and in data set [5] was 0% each time.
With `CC(=O)N1CCC[C@H]1C(=O)N1CCC[C@H]1C(=O)N1CCC[C@H]1C(=O)N1CCC[C@H]1C(=O)N1CCC[C@H]1C(=O)N1CCC[C@H]1C(=O)N1CCC[C@H]1C(=O)N1CCC[C@H]1C(N)=O` (Ac-PPPPPPPP-NH2), the Activity in data set [4] and in data set [5] was 0% each time.
On to `CC(=O)N1CCC[C@H]1C(=O)N1CCC[C@H]1C(=O)N1CCC[C@H]1C(=O)N1CCC[C@H]1C(=O)N1CCC[C@H]1C(=O)N1CCC[C@H]1C(N)=O` (Ac-PPPPPP-NH2), for which the Activity in data set [4] and in data set [5] was 0% throughout.
